The values below come from ChEMBL document CHEMBL2176873, “α-1-C-butyl-1,4-dideoxy-1,4-imino-l-arabinitol as a second-generation iminosugar-based oral α-glucosidase inhibitor for improving postprandial hyperglycemia” (J Med Chem, 2012).

For one experiment, the species on record is Rattus norvegicus. Briefly: Inhibition of rat intestinal cellobiase using cellobiose as substrate at 1000 uM. An outline of the steps:
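Rat small-intestine brush border membrane preparation, assayed at pH 5.8 with the matching disaccharide as substrate (maltose at 25 mM). Incubation for 10–30 min at 37 °C, stopped by heating at 100 °C for 3 min and centrifuged. Released D-glucose in the supernatant was measured by glucose reagent absorbance at 505 nm.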

Experiment [1] has as its target T1, Beta-galactosidase (Bos taurus) (UniProt Q58D55).
T1 sequence (whole entry): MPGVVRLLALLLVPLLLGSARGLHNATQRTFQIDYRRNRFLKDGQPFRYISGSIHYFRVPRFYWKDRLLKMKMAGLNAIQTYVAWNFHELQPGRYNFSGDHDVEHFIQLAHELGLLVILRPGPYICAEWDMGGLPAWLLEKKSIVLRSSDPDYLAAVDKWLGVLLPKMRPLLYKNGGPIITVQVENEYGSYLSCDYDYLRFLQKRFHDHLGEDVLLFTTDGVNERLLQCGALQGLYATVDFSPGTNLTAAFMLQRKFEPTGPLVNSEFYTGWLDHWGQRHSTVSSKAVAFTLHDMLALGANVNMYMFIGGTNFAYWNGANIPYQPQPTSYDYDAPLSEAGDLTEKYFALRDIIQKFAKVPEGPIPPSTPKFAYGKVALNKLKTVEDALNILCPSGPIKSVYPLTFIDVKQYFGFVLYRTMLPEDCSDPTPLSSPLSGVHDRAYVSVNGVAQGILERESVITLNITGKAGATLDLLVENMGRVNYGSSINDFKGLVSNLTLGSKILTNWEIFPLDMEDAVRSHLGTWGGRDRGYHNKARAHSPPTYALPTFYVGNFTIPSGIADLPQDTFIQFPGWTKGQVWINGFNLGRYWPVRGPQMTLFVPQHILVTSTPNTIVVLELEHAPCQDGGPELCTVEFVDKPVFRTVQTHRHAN
Briefly: Inhibition of bovine liver beta-galactosidase at 1000 uM.

Experiment [2] deals with T2, Glucosylceramidase (Bos taurus) (UniProt Q2KHZ8).
T2 sequence (whole entry): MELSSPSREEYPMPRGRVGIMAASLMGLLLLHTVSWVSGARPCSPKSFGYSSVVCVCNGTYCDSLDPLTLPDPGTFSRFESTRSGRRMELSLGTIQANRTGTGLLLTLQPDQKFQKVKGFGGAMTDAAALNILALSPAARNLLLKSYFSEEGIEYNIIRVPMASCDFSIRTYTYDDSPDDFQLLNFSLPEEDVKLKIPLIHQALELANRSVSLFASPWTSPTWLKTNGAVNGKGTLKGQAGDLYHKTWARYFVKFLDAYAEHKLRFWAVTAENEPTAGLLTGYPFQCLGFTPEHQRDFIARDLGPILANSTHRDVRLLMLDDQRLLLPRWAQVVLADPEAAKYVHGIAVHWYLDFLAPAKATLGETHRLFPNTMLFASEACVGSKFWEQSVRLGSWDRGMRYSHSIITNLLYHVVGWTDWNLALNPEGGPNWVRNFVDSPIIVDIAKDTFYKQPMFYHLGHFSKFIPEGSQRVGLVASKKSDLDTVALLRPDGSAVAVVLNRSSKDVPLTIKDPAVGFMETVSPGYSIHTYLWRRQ
Briefly: Inhibition of bovine liver beta-glucosidase at 1000 uM.

In experiment [3] the test system is Mus musculus. Briefly: Antihyperglycemic activity in overnight fasted ddY mouse assessed as decrease in blood glucose level at 0.5 mg/kg administered via stomach tube after 60 mins by sucrose loading test relative to control. Format: functional. More on the design: scale not given: the % may be the effect or the level left. The method in brief: (§1)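 Male ddY mice received maltose or sucrose (2.5 g/kg) with inhibitor in 0.9% NaCl by stomach tube; controls got saline only. Tail-vein blood glucose was read with a portable meter at 0, 15, 30, 60 and 120 min after loading.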

For experiment [4], the system named is Mus musculus. Briefly: Antihyperglycemic activity in overnight fasted ddY mouse assessed as decrease in blood glucose level at 0.25 mg/kg administered via stomach tube measured at 15 to 30 mins by maltose loading test relative to control. Format: functional. More on the design: scale not given: the % may be the effect or the level left. An outline of the steps:
as §1

Experiment [5] has as its system Mus musculus. Briefly: Antihyperglycemic activity in overnight fasted ddY mouse assessed as decrease in blood glucose level at 0.25 mg/kg administered via stomach tube measured at 60 to 120 mins by maltose loading test relative to control. Format: functional, organism-based. More on the design: dose 0.25 mg/kg. The method in brief: as §1
Experiment [6] has as its target T3, Trehalase (Rattus norvegicus) (UniProt O70282).
T3 sequence (whole entry): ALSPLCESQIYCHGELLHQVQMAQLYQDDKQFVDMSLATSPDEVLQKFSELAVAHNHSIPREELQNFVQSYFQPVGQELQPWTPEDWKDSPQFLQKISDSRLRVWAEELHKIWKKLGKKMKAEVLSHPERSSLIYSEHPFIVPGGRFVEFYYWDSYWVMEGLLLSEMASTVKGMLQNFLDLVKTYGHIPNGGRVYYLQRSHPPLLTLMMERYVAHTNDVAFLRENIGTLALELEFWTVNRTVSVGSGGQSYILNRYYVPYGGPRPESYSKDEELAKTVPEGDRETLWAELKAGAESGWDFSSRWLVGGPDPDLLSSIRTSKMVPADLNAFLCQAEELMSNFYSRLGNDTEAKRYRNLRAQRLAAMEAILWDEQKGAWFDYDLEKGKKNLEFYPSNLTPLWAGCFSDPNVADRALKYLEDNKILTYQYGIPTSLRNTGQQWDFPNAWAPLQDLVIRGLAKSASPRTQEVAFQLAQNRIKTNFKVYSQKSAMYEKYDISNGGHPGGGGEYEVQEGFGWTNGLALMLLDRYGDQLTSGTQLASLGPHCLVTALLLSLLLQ
Briefly: Inhibition of rat intestinal trehalase at 1000 uM.

The target in experiment [7] is Lysosomal alpha-glucosidase (Homo sapiens) (UniProt P10253). Briefly: Inhibition of alpha-glucosidase in human HepG2 cells assessed as increase in expression of immature high mannose type N-linked oligosachcharides at 500 uM after 48 hrs by MALDI-TOF MS analysis relative to untreated control. It counts as cell-based. An outline of the steps: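 HepG2 cells were grown in low-glucose DMEM with 10% FCS at 37 °C, 5% CO2, and treated 48 h with 500 μM compound. Homogenates in 0.5% Triton X-100 were DTT-reduced, alkylated with iodoacetamide, trypsinized and PNGase F-released (37 °C, 16 h). Glycans were captured on hydrazide beads, methyl-esterified, released as aoWR derivatives, and profiled by MALDI-TOF MS; proportions were compared with untreated cells.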

The test system of experiment [8] is Mus musculus. Briefly: Antihyperglycemic activity in overnight fasted ddY mouse assessed as decrease in blood glucose level at 0.1 mg/kg administered via stomach tube after 60 mins by sucrose loading test relative to control. It counts as functional. More on the design: scale not given: the % may be the effect or the level left. An outline of the steps: as §1

The source made the active and inactive calls. The calls are words filed in the database; no cut-off is given here. Where only a bound is given, the exact number is not on record here.

`CCCC[C@@H]1N[C@@H](CO)[C@H](O)[C@H]1O`: the inhibition (in the experiment listed under Rattus norvegicus; in experiment [1]; in experiment [2]; in [6]) was less than 50% throughout. The Activity was 69.2% in the experiment on Mus musculus [3], 43.9% with Mus musculus [4] and 49.1% with Mus musculus [8]. Also, the outcome in the experiment on Mus musculus [5] was inactive. The inhibition result in experiment [7] was “inactive”.
